Results as given in the array DNA melting data of Ke et al. (doi:10.1101/2024.01.08.574731).

Tests used:
[1] = folding enthalpy; higher = less favourable; fluorescence melt of hairpins on a sequencing array, two-state fit; conditions: sodium 0.088 M
Procedure, shortened: (§1)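 Folding enthalpy and melting temperature were estimated with bootstrapped two-state fits and combined across four replicates by inverse-variance weighting, with fitted temperatures raised by 9.35 °C to match UV melts. The data were Cy3 fluorescence of library hairpins, with annealed Cy3 and quencher oligos, on a sequenced MiSeq flow cell in 50 mM Na-HEPES pH 8.0, 25 mM NaCl, imaged in 2.5 °C steps up to 60 °C and normalised to pre-quench Cy3 and control constructs.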

[2] = melting temperature; fluorescence melt of hairpins on a sequencing array, two-state fit, raised by 9.35 °C to match UV melts; conditions: sodium 0.088 M
Procedure, shortened: as §1

Row | Sequence | folding enthalpy [1] | Tm [2]
1 | GCAGTCGAAAGACTCTGC ((((((....)))..))) | -16.1 kcal/mol | 41.8 °C
2 | CAAGTGAAAACTTG (((((....))))) | -23.7 kcal/mol | 42.9 °C
3 | GACCCTGGAAACAGAGTC (((.(((....))).))) | -29.5 kcal/mol | 36.6 °C
4 | GCAGCACGAAAGTGATGC (((.(((....))).))) | -36.2 kcal/mol | 69 °C
5 | GAAGACGGAAACGCCTTC ((((.((....)).)))) | -26.5 kcal/mol | 45.6 °C
6 | GGTCCAGCGAAAGCTACC (((..(((....)))))) | -10.7 kcal/mol | 30.1 °C
7 | GTGCTGGGAAACCAACAC (((.(((....))).))) | -36.9 kcal/mol | 44 °C
8 | GTCCGTGGAAACACAGAC (((.(((....))).))) | -28.2 kcal/mol | 40.5 °C
9 | GTGCGAGGAAACTTGCAC ((((.((....)).)))) | -54 kcal/mol | 53.7 °C
10 | GATCCCTCACGGGATC ((((((....)))))) | -39.5 kcal/mol | 59 °C
11 | GATCAACTCTTGATC ((((((...)))))) | -35.7 kcal/mol | 42.3 °C
12 | GCTACGCGAAAGCCAAGC (((..((....))..))) | -13.3 kcal/mol | 34.9 °C
13 | GCACCGGGAAACCGGCAC (..((((....))))..) | -8.06 kcal/mol | 28.3 °C
14 | GATCAGAACCTGATC ((((((...)))))) | -36.2 kcal/mol | 46.7 °C
15 | GCCTCGCGAAAGCGGTGC ((..(((....)))..)) | -14.1 kcal/mol | 43.7 °C
16 | GGTGAGCGAAAGCTAACC (((.(((....))).))) | -33.3 kcal/mol | 55.5 °C
17 | GGCTGGGGAAACTCAGCC (((((.(....).))))) | -38.7 kcal/mol | 57 °C
18 | GATCAACAAATTGATC ((((((....)))))) | -31.3 kcal/mol | 36.4 °C
19 | GTTAGAGGAAACTCTAGC (.(((((....))))).) | -23.1 kcal/mol | 34.5 °C

Row | Sequence | folding enthalpy [1] | Tm [2]
20 | GTATGCGGAAACGTATAC ((((.((....)).)))) | -31 kcal/mol | 46.5 °C
21 | GCGCATGGAAACACGCGC ((((.((....)).)))) | -40.4 kcal/mol | 56.1 °C
22 | GGGACGCCGAAAGGCCCC (((..(((....)))))) | -13.7 kcal/mol | 45.4 °C
23 | GCAGTATCGAAAGATTGC (((..(((....)))))) | -20.5 kcal/mol | 34.9 °C
24 | GATGCCGAAAGGCTCATC ((((((....)))..))) | -10.4 kcal/mol | 32.7 °C
25 | GATCTCAATCGAGATC ((((((....)))))) | -43.7 kcal/mol | 52.2 °C
26 | TGTTGGAAACAACA (((((....))))) | -18.5 kcal/mol | 42.9 °C
27 | GCGCAGCGAAAGCCGTGC ((.(.((....)).).)) | -9.79 kcal/mol | 46.2 °C
28 | GAGTATGCGAAAGCACTC (((..(((....)))))) | -14.9 kcal/mol | 38.8 °C
29 | GTTCGGGGAAACCTGAAC ((((.((....)).)))) | -38.9 kcal/mol | 49.9 °C
30 | GAGAACGAAAGTTATCTC ((((((....)))..))) | -26 kcal/mol | 43 °C
31 | GCGAGCGAAAGCTGTCGC ((((((....)))..))) | -23.8 kcal/mol | 52.9 °C
32 | GCCTCCGAAAGGAACGGC ((((((....)))..))) | -25.3 kcal/mol | 46.9 °C
33 | GATCGTACTAACGATC ((((((....)))))) | -39.1 kcal/mol | 54.8 °C
34 | GTGAAGGGAAACCTTTAC ((.((((....)))).)) | -25.3 kcal/mol | 39.6 °C
35 | GATCTGGCTCCAGATC ((((((....)))))) | -39.4 kcal/mol | 53.1 °C
36 | GAAAGCGGAAACGCTCTC ((.((((....)))).)) | -12.3 kcal/mol | 35 °C
37 | GGAGTGAAAACTCC (((((....))))) | -27.2 kcal/mol | 54.8 °C
38 | GCCTGGCGAAAGCCGTGC ((..(((....)))..)) | -12.9 kcal/mol | 48.8 °C
